Only some compounds are listed: those with a hit (about 4.1% of all), similar ones and a draw of the others.
KCNK9 block: KCNK9 potassium channel inhibitors, primary screen, HEK293 cells, thallium flux; Potassium channel subfamily K member 9 (Homo sapiens), Q9NPC2; FluxOR thallium flux fluorescence; active compounds read low; B-score at 10 µM; 310,000 compounds, 1.2% hits;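 active = ratio B-score over 3 SD below the library mean, with starting fluorescence within 5 SD of its mean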;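 note: negative B-score means less thallium flux so channel inhibition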
Cl transport mod: KCC2 cotransporter modulators, thallium flux, primary screen, cell-based, HEK293 KCC2, FluoZin-2 fluorescence, MLSMR; 190,000 compounds, 2.2% hits; Solute carrier family 12 member 5 (Homo sapiens), Q9H2X9; AID 1456, 2008; KCC2 cells, thallium flux FluoZin-2 fluorescence; B-score of Tl+ flux slope (higher = more flux/activation; lower = inhibition) at 10 µM;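 active = thallium flux slope and its plate-corrected score both differing from the plate sample mean at a set confidence after two filtering rounds, in either direction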;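 note: slope of fluorescence scaled to starting intensity during 10 to 20 s after thallium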
KCNK3 inh: human KCNK3 channel inhibitors, primary screen, CHO cells, FluxOR thallium flux, B-score | AID 602410, 2012 | 340,000 compounds, 0.84% hits | B-score at 10 µM | FluxOR fluorescence; active compounds read low | Potassium channel subfamily K member 3 (Homo sapiens), O14649;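 active = B-score under library mean minus 4 SD, starting fluorescence ratio at most library mean plus 5 SD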;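 note: more negative B-score means stronger inhibition of thallium flux through KCNK3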
Target sequence (O14649 whole entry, looked up): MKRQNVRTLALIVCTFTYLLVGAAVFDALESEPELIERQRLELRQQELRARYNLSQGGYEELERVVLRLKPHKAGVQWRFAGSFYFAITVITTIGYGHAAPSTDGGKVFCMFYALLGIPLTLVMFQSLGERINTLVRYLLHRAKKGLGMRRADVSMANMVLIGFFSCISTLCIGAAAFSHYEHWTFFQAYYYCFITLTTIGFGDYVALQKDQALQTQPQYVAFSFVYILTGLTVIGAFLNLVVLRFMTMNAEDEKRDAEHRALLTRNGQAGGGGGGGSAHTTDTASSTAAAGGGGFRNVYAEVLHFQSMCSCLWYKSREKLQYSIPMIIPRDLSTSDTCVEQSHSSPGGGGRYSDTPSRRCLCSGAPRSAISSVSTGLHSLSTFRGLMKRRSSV
hERG protect: hERG rescue from dofetilide block, primary screen, cell-based, CHO-hERG, FluxOR thallium flux, dofetilide IC70. Voltage-gated inwardly rectifying potassium channel KCNH2 (Homo sapiens), Q12809. activation (rescue from dofetilide block), less the hit threshold, % at 10 µM. 310,000 compounds, 0.51% hits. dofetilide IC70 present;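 active = activation above the mean of controls blocked by dofetilide plus 5 SD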;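 note: thallium influx through hERG after potassium depolarization seen as dye fluorescence rise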
KCNQ1 inh: inhibitors of human KCNQ1 channel, primary screen, cell-based, thallium flux, high-throughput | CHO-K1 KCNQ1, FluxOR thallium flux fluorescence; active compounds read high | B-score at 10 µM | 310,000 compounds, 1.3% hits | AID 2642, 2010;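 active = compounds whose thallium flux B-score, printed positive for inhibition, exceeds three library SD while starting fluorescence stays within three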;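 note: channel opened by potassium depolarization with thallium stimulus after 20 min compound exposure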
KCNQ1 act: potentiators or activators of KCNQ1 channel, primary screen, cell-based, thallium flux, high-throughput | Potassium voltage-gated channel subfamily KQT member 1 (Homo sapiens), P51787 | CHO-K1 KCNQ1, thallium flux FluxOR fluorescence; active compounds read high | B-score at 10 µM | 310,000 compounds, 0.35% hits | AID 2648, 2010;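 active = fluorescence ratio B-score, a plate-corrected score, at least three library SD, with initial intensity B-score within 5 SD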
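Material: CHO-K1 cells stably expressing KCNQ1. Medium: assay buffer for compound exposure, DMSO matched across wells. Reagent: K+/Tl+ depolarizing stimulus. Compound dosing: single-concentration screen. Times: 37 °C overnight plating, 90-min dark dye load, 20-min compound pretreatment. Technique: FluxOR Tl+ flux fluorescence.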
KCNK9 inh conf: KCNK9 potassium channel inhibitors, confirmation, HEK293 cells, thallium flux, duplicate. 4,900 compounds, 43% hits. AID 492992, 2010. shares compounds with KCNK9 block. inhibition, % at 10 µM. FluxOR thallium flux fluorescence;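 active = thallium signal inhibited by more than 5 SD of the compound-free buffer control wells, on both duplicate plates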;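 note: 0% = assay buffer control wells without compound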
Kir21 sel: mouse Kir2.1 channel inhibition, confirmation, selectivity assay for KCNK9 modulator project, cell-based, HEK293, thallium flux; 4,900 compounds, 4% hits; Kir2.1 cells, FluxOR thallium flux fluorescence; inhibition, % at 10 µM; shares compounds with KCNK9 block;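 active = thallium signal drop more than 5 SD beyond the mean of the no-compound control wells, seen in both duplicate plates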;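 note: signal is fluorescence rise after thallium addition divided by baseline fluorescence; plate controls were assay buffer only for no effect and full block by chlorpromazine control for full effect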
KCNK9 uninduced: thallium flux in non-induced HEK293 cells, confirmation, counter-screen for KCNK9 inhibitor project, cell-based, second counter screen, non-induced KCNK9-HEK293. 4,900 compounds, 40% hits. inhibition, % at 10 µM. shares compounds with KCNK9 block. FluxOR thallium flux;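 active = thallium signal drop beyond 5 SD of the untreated control mean, on both duplicate plates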;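 note: plate controls were buffer only IC0 wells for no effect and SID17386958 at its maximal inhibitory level for full effect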
KCNK3 inh conf: retest of human KCNK3 channel inhibitors, confirmation, CHO cells, FluxOR thallium flux, triplicate; shares compounds with KCNK3 inh; FluxOR fluorescence; 0% buffer, 100% carvedilol maximal block; ratio percent of control, % at 10 µM; 2,400 compounds, 99% hits;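 active = ratio percent of control, averaged over triplicates, above buffer control mean plus 5 SD, cut at about 64% in these data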;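 note: ratio is the fluorescence rise from min to max over baseline after thallium stimulus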
KCNK3 noninduced: thallium flux inhibition in non-induced cells, primary screen, counter-screen for KCNK3 inhibitor project, cell-based, non-induced KCNK3 line, FluxOR thallium, triplicate. shares compounds with KCNK3 inh. non-induced KCNK3 parental cells; active compounds read low. thallium flux ratio (lower = more inhibition) at 10 µM. 2,400 compounds, 40% hits;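 active = thallium flux ratio, averaged over three wells, more than 5 SD below the buffer control mean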;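 note: host cells are CHO cells without KCNK3 induction; ratio is peak minus trough fluorescence over baseline then normalized to buffer controls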
Numbers without * were called inactive; i = inactive; · = no result shown.

SMILES	KCNK9 block	Cl transport mod	KCNK3 inh	hERG protect	KCNQ1 inh	KCNQ1 act	KCNK9 inh conf	Kir21 sel	KCNK9 uninduced	KCNK3 inh conf	KCNK3 noninduced
Cc1cnc(C(=O)OC(C(=O)c2c[nH]c3ccccc23)c2ccccc2)cn1 (stereo not drawn)	-19.7*	·	-10.6*	-6.8	i	i	78.5%*	i	35.0%*	108.0*	i
COc1cc(O)cc2c1[C@@H]1Oc3c(ccc(O)c3CC=C(C)C)[C@@H]1CO2	-11.6*	·	i	-25.6	i	i	54.0%*	i	i	136.7*	0.124*
O=C(Nc1ccccc1)c1ccc2nc(-c3ccco3)c(-c3ccco3)nc2c1	i	0.284	i	-10.4	i	i	·	·	·	·	·
O=C(C1CC1)N(Cc1ccco1)c1nc(-c2ccccc2)cs1	-11.8*	-0.753	-9.55*	-10.2	i	i	30.5%*	i	49.0%*	109.3*	i
O=C(Nc1ccc(O)c(-c2nc3ccccc3o2)c1)C1(c2ccccc2)CCCC1	-12*	·	-9.57*	-13.7	i	i	39.5%*	i	i	100.3*	i
CCC(CC)COC(=O)C(C#N)c1nc2ccccc2nc1N1CCOCC1 (stereo not drawn)	-15.8*	-0.0386	-11.6*	-18.6	i	i	66.5%*	i	49.0%*	104.3*	0.128*
C/C(=N\NC(=O)c1nn(C)c(C)c1Br)c1ccc(NC(=O)c2ccc(C)s2)cc1	i	·	-8.8*	-5.6	i	i	·	·	·	101.3*	i
COC(=O)c1cc(NC(=O)C2(S(=O)(=O)c3ccc(C)cc3)CC2)cc(C(=O)OC)c1	i	0.257	i	-5.1	i	i	i	i	i	·	·
Cc1ccc(N2C(=O)N(CC(=O)Nc3ccc(C)cc3Cl)C(=O)C2C)cc1 (stereo not drawn)	i	·	i	-13.7	i	i	·	·	·	·	·
CCN1CC2=C(OC(N)=C(C#N)C2c2ccccc2)/C(=C\c2ccccc2)C1 (stereo not drawn)	-8.79*	-2.3	-8.92*	-21.3	i	i	29.0%*	i	26.0%*	105.3*	i
CC(C)c1ccccc1NC(=O)c1cccc(NC(=O)c2ccccc2)c1	-10.1*	0.443	-10.5*	-5.5	i	i	40.5%*	i	i	105.7*	i
Cc1ccc(C(=O)CCCn2nnc(-c3cccnc3)n2)cc1C	i	-0.0908	i	-5.1	i	i	i	i	i	·	·
CCOc1cccc2sc(N(CCN(C)C)C(=O)c3ccc4ccccc4c3)nc12	-9.38*	·	-9.6*	-23.4	i	i	36.0%*	i	i	117.7*	i
